The values that follow come from ChEMBL document CHEMBL3112573, “Design, synthesis and evaluation of acridine and fused-quinoline derivatives as potential anti-tuberculosis agents” (Eur J Med Chem, 2014).

Data set [1] relates to Mycobacterium tuberculosis. As to the kind of experiment: Antimicrobial activity against Mycobacterium tuberculosis H37Rv after 7 days by BacTiter-Glo assay. To be noted: 168 h. It counts as functional, organism-based. The essentials: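 H37Rv in 384-well format, 10-point dose response, compounds serially diluted 1:2 from 100 thru 0.195 (top of range); DMSO carrier as 100% growth control, high amikacin as background, lower amikacin (MIC-approximating) control. After 7 days, equilibrated to room temperature, BacTiter-Glo added, 20 min at room temperature, luminescence (ATP) read.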

Data set [2] can be described thus: Cytotoxicity against mouse J774 cells assessed as cell viability at 10-fold above MIC relative to control. It counts as cell-based. The conditions noted are these: read-out: Activity. The method, boiled down: (§1)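 Uninfected J774 macrophages run in parallel to the infection assay (RPMI 1640, 1% FBS, 37 °C, 5% CO2), exposed to the same three concentrations (mid bracketing primary-screen MIC, ten-fold below and above); MTT proliferation read-out reported as percent viability.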

The nature of data set [3]: Cytotoxicity against mouse J774 cells assessed as cell viability at MIC relative to control. It counts as cell-based. To be noted: read-out: Activity. The essentials:
as §1

A short description of data set [4]: Cytotoxicity against mouse J774 cells assessed as cell viability at 10-fold below MIC relative to control. It counts as cell-based. To be noted: read-out: Activity. The method, boiled down:
as §1

In data set [5] the test system is Mycobacterium tuberculosis. The experiment in a line: Antimicrobial activity against Mycobacterium tuberculosis H37Rv SRI 1345 infected in mouse J774 cells assessed as intracellular growth inhibition at 10-fold above MIC after 7 days relative to control. It counts as functional. The essentials:
(§2)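 Murine J774 cells in RPMI 1640 + L-glutamine/FBS, 37 °C, 5% CO2; seeded 2.0 × 10^5 per well in 10% FBS, overnight, then 1% FBS to halt division. After 24 h infected with H37Rv at MOI 5 for 4 h, washed; drug at three concentrations (mid bracketing primary-screen MIC, ten-fold below and above) for 7 days. SDS lysis, DNase, plating on 7H10 for CFU; log reduction day 0 to day 7; duplicates, rifampin control.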

Data set [6] concerns Mycobacterium tuberculosis. The experiment in a line: Antimicrobial activity against Mycobacterium tuberculosis H37Rv SRI 1345 infected in mouse J774 cells assessed as intracellular growth inhibition at MIC after 7 days relative to control. It counts as functional. The essentials: as §2
For data set [7], the system named is Mycobacterium tuberculosis. The experiment in a line: Antimicrobial activity against Mycobacterium tuberculosis H37Rv SRI 1345 infected in mouse J774 cells assessed as intracellular growth inhibition at 10-fold below MIC after 7 days relative to control. It counts as functional. The essentials:
as §2

The test system of data set [8] is Mycobacterium tuberculosis. As to the kind of experiment: Bactericidal activity against Mycobacterium tuberculosis H37Rv SRI 1345 after 18 to 24 hrs. It counts as functional. The conditions noted are these: for MBC: Mycobacterium tuberculosis, H37Rv SRI 1345, read-out: MBC99.9. The method, boiled down: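 Following MIC testing, diluted aliquots from wells lacking macroscopic growth plated on Middlebrook 7H10 agar, 16–21 days at 37 °C, colonies counted. MBC = lowest concentration giving 99.9% kill over the MIC period (18–24 h); >40 colonies taken as rejection value; uncountable plates reported TNTC.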

For data set [9], the system named is Mycobacterium tuberculosis. As to the kind of experiment: Antimicrobial activity against Mycobacterium tuberculosis H37Rv SRI 1345 assessed as growth inhibition at MIC after 7 days by broth microdilution assay relative to control. It counts as functional. The method, boiled down:
(§3)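 Broth microdilution per CLSI in Middlebrook 7H9 + OADC; ten two-fold dilutions; inoculum targeted 1.0 × 10^6 CFU/mL M. tuberculosis; 37 °C, ~90% humidity, 7 days. Wells scored visually for turbidity, partial or complete clearing; MIC = lowest concentration visually inhibiting growth; percent inhibition at the MIC also recorded. Duplicates; rifampin or isoniazid positive control, medium-only and organism-only controls.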

Data set [10] concerns Mycobacterium tuberculosis. The experiment in a line: Antimicrobial activity against Mycobacterium tuberculosis H37Rv SRI 1345 assessed as growth inhibition after 7 days by broth microdilution assay. It counts as functional. The conditions noted are these: H37Rv SRI 1345, 168 h. The essentials:
as §3
(In general: Broth dilution looks for growth in wells or tubes with falling amounts of substance.)

Data set [11] relates to Mycobacterium tuberculosis. The experiment in a line: Antimicrobial activity against Mycobacterium tuberculosis H37Rv SRI 1345 incubated for 7 days under aerobic condition by low-oxygen recovery assay. It counts as functional, organism-based.
In data set [12] the test system is Mycobacterium tuberculosis. The experiment in a line: Antimicrobial activity against Mycobacterium tuberculosis H37Rv SRI 1345 incubated for 7 days under anaerobic condition followed by exposure to gaseous condition measured after 7 days by low-oxygen recovery assay. It counts as functional, organism-based. The method, boiled down: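 Microplates set up as for MIC testing, then held anaerobically (automated jar gassing) 7 days at 37 °C, moved to ambient air with 5% CO2 for 7 days; wells scored visually for turbidity/clearing. Result = lowest concentration visually inhibiting growth. Duplicates with sterility, growth and rifampin or isoniazid controls.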

Molecules are shown by their SMILES. Converted amounts (≈) assume the structure as drawn. The source made the active and inactive calls. The calls are words filed in the database; no cut-off is given here.

The term IC50 denotes the concentration at which inhibition is half-maximal. For orientation: IC90 means the concentration at which the effect reaches the 90% level. Read a low IC90 as greater potency. Take `Clc1ccc2nc3c(c(-c4ccccc4)c2c1)-c1ccccc1C3`: in data set [1], the IC50 was over 100 µM and the IC90 was over 100 µM.
The MIC is the lowest concentration that inhibits growth of the organism. On to `CO[C@H]1/C=C/O[C@@]2(C)Oc3c(C)c(O)c4c(O)c(c(/C=N/N5CCN(C)CC5)c(O)c4c3C2=O)NC(=O)/C(C)=C\C=C\[C@H](C)[C@H](O)[C@@H](C)[C@@H](O)[C@@H](C)[C@H](OC(C)=O)[C@@H]1C` [RIFAMPIN], for which the viability is 78% in data set [2], 86% in data set [3] and 82% in [4]. In addition, the “fold change (FC)” value in data set [5] was 1.85; in [6] it was 1.83; in data set [7], 0.46. The compound also gave a CFU in data set [8] of 39. In [8], the MBC came out at 1.56 µg/mL (≈ 1.9 µM). Besides, the “growth inhibition (GI)” value in data set [9] was found to be 65%. The MIC in data set [10] worked out at 0.049 µg/mL (≈ 0.0595 µM). Also, the IC50 in data set [1] was found to be 0.02 µM. Also, the 90% effect level in [1] (IC90) was put at 0.02 µM.
In data set [1], `N[C@@H]1CONC1=O` [CYCLOSERINE] showed an IC50 of 12.5 µM and an IC90 of 13.5 µM.
In the same order, the values of `O=C1c2ccccc2-c2nc3ccc(Cl)cc3c(-c3ccccc3)c21` are over 100 µM and over 100 µM.
Take `O=C1c2ccccc2-c2nc3ccc([N+](=O)[O-])cc3c(-c3ccccc3)c21`: in [1], the IC50 was over 100 µM and the IC90 was over 100 µM.
Consider `Clc1ccc2nc3c(c(-c4ccccc4)c2c1)CCC3`, for which the viability in data set [2] was under 10%; in data set [3], 79%; in data set [4], 86%. Further, the “fold change (FC)” value in data set [5] was found to be 3.12; in data set [6], 1.82; in data set [7], 1. The outcome in data set [11] and in data set [12] was Active. In data set [8], the CFU was determined as 0. Further, the MBC in data set [8] was determined as 50 µg/mL (≈ 179 µM). Moreover, the “growth inhibition (GI)” value in data set [9] is 88%. Moreover, the MIC in data set [10] was 12.5 µg/mL (≈ 44.7 µM). In addition, half-maximal inhibition in [1] (IC50) required 73.4 µM. For the same compound, the IC90 in [1] was over 100 µM.
In the case of `Clc1ccc2nc3c(c(-c4ccccc4)c2c1)CCCCC3`, in [1], the IC50 is over 100 µM and the IC90 is over 100 µM.
In [1], `CCc1nc(N)nc(N)c1-c1ccc(Cl)cc1` [PYRIMETHAMINE] registered an IC50 of 5 µM and an IC90 of 5 µM.
In data set [1], `Clc1ccc2nc3c(c(-c4ccccc4)c2c1)CCCC3` had an IC50 of over 100 µM and an IC90 of over 100 µM.
For the compound `CC1(C)CC(=O)c2c(nc3ccc([N+](=O)[O-])cc3c2-c2ccccc2)C1`, in [1], the IC50 is over 100 µM and the IC90 is over 100 µM.
In the case of `O=[N+]([O-])c1ccc2nc3c(c(-c4ccccc4)c2c1)CCCCC3`, the viability in data set [2] was under 10%; in data set [3], 79%; in [4] it was 82%. Further, the “fold change (FC)” value in data set [5] is 1.41; in data set [6], 1.19; in [7], 1.24. Besides, the result in [11] and in data set [12] was Active. For the same compound, in data set [9], the “growth inhibition (GI)” value was 76%. The MIC in [10] stood at 75 µg/mL (≈ 236 µM). In data set [1], half-maximal inhibition (IC50) required 61.9 µM. Moreover, it took 95.4 µM to reach the 90% level in data set [1] (IC90).
For the compound `CC[C@@H](CO)NCCN[C@@H](CC)CO` [ETHAMBUTOL], in data set [1], the IC50 is under 1.56 µM and it took 32.8 µM to reach the 90% level (IC90).
As to `O=[N+]([O-])c1ccc2nc3c(c(-c4ccccc4)c2c1)Cc1ccccc1-3`, in data set [1], the IC50 is over 100 µM and the IC90 is over 100 µM.
In data set [1], `Clc1ccc2nc3c(c(-c4ccccc4)c2c1)Cc1ccccc1-3` had an IC50 of over 100 µM and an IC90 of over 100 µM.
As for `NNC(=O)c1ccncc1` [ISONIAZID], in data set [1], half-maximal inhibition (IC50) was put at 0.18 µM and the IC90 worked out at 0.29 µM.
`O=[N+]([O-])c1ccc2nc3c(c(-c4ccccc4)c2c1)CCCC3`: the results for the viability in data set [2], in [3] and in data set [4] were 25%, 63% and 67%, respectively. Besides, the “fold change (FC)” value in data set [5] is given as 1.72; in data set [6] it was 1.25; in data set [7] it was 1.8. The outcome in [11] and in data set [12] was Active. Also, in data set [9], the “growth inhibition (GI)” value came out at 52%. Moreover, the MIC in data set [10] amounted to 12.5 µg/mL (≈ 41.1 µM). The compound also returned an IC50 in [1] of 44.4 µM. Besides, the IC90 in [1] is over 100 µM.
In data set [1], `CC1(C)CC(=O)c2c(nc3ccc(Cl)cc3c2-c2ccccc2)C1` displayed an IC50 of over 100 µM and an IC90 of over 100 µM.
In data set [1], `NCC[C@H](O)C(=O)N[C@@H]1C[C@H](N)[C@@H](O[C@H]2O[C@H](CN)[C@@H](O)[C@H](O)[C@H]2O)[C@H](O)[C@H]1O[C@H]1O[C@H](CO)[C@@H](O)[C@H](N)[C@H]1O` [AMIKACIN] displayed an IC50 of 0.07 µM and an IC90 of 0.08 µM.
